Data set [1] has as its system HepG2. Description: Inhibition of FAS gene expression in human HepG2 cells at 30 uM after 6 hrs by quantitative RT-PCR. It is filed as functional, cell-based. Put shortly:
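HepG2 cells grown at 37°C, 5% CO2 in DMEM with 10% FBS, penicillin-streptomycin and 20mM glutamine; compounds at 30μM for 6 hours. Total RNA extracted with Trizol; 2 μg reverse-transcribed to cDNA; FAS transcript quantified by real-time qPCR with cyclophilin B as invariant control. Three independent samples averaged; compared with DMSO.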

Data set [2] relates to HepG2. Put plainly: Cytotoxicity against human HepG2 cells. It is filed as cell-based.
Data set [3] has as its system FaO. Description: Inhibition of lipogenesis in rat FaO cells assessed as decrease in synthesis rate of palmitate at 20 uM after 12 hrs by deuterium enrichment-GC/MS method in presence of 100 nM insulin. It is filed as functional, cell-based. Put shortly: (§1)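 Rat hepatoma FAO cells, maintained in DMEM with 10% FBS, treated at 20μM for 12 hours with 100 nM insulin. Cells cultured in DMEM containing 10% 2H2O for 18 hours; deuterium incorporation into palmitate or cholesterol measured by GC/MS to give synthesis rate. Averages of three independent samples vs DMSO.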

For the next data set, the species on record is Mus musculus. Description: Toxicity in mouse. It is filed as organism-based. The following applies: in vivo.
The test system of data set [4] is HepG2. Put plainly: Inhibition of HMGCR gene expression in human HepG2 cells after 6 hrs by measuring mRNA level of HMGCR using quantitative RT-PCR. It counts as functional, cell-based. Put shortly:
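HepG2 cells cultured in DMEM plus 10% FBS, penicillin-streptomycin, 20mM glutamine (37°C, 5% CO2), exposed to a series of concentrations for 6 hours. HMGCR mRNA measured by qRT-PCR: Trizol RNA extraction, 2 μg RNA converted to cDNA, real-time PCR normalized to cyclophilin B.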

The test system of data set [5] is FaO. Put plainly: Inhibition of cholesterol biosynthesis in rat FaO cells at 20 uM after 12 hrs by deuterium enrichment-GC/MS method in presence of 100 nM insulin. It is filed as functional, cell-based. A digest of the protocol: as §1

The source made the active and inactive calls. No cut-off for these calls is given here.

For `CC1(C)OB(c2ccc(C=Cc3cc(Cl)cc(Cl)c3)cc2)OC1(C)C` (mixture of isomers), in the data set on HepG2 [1], the inhibition entry was “Active”. For the same compound, the Activity result in the data set with HepG2 [2] is listed as “Non-toxic”.
As for `CC1(C)OB(c2ccc(C=Cc3ccc(O)cc3)cc2)OC1(C)C` (mixture of isomers), the inhibition entry with FaO [3], in the data set with HepG2 [1] and in the data set on FaO [5] was “Active” in each case. Further, the Activity result in the data set listed under Mus musculus and in the data set on HepG2 [2] was “Non-toxic” throughout. In the data set with HepG2 [4], the inhibition result was “Dose-dependent effect”.
Take `COc1ccc(C=Cc2ccc(B3OC(C)(C)C(C)(C)O3)cc2)cc1` (mixture of isomers): the inhibition result with HepG2 [4] and in the data set on HepG2 [1] was “inactive” in each case.

Source of the values: ChEMBL document CHEMBL1828560, “Design, synthesis and biological study of pinacolyl boronate-substituted stilbenes as novel lipogenic inhibitors” (Bioorg Med Chem Lett, 2011).
